This note sets out measurements from ChEMBL document CHEMBL4020704, “Metabolite diversification by cultivation of the endophytic fungus Dothideomycete sp. in halogen containing media: Cultivation of terrestrial fungus in seawater” (Bioorg Med Chem, 2017).

The structures appear in SMILES notation. ≈ marks a conversion by molar mass, not a printed value. Calls of active or inactive are those of the source. No cut-off for these calls is given here.

In test [1] the test system is Enterococcus faecalis. The test is described as follows: Antibacterial activity against Enterococcus faecalis after 20 hrs by broth microdilution method. The class given is functional. An outline of the steps: (§1)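 Compounds dissolved in DMSO and two-fold serially diluted in 96-well plates, with final DMSO ≤0.5% (v/v). Inocula prepared in normal saline and adjusted to 0.5 McFarland turbidity. Plates incubated at 36 °C for 20 h, then absorbance read at 600 nm. MIC taken as the lowest concentration inhibiting growth.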
(Broth dilution looks for growth in wells or tubes with falling amounts of substance.)

For test [2], the system named is MOLT-3. As to the kind of experiment: Cytotoxic activity against human MOLT3 cells by XTT assay. It counts as functional, cell-based. An outline of the steps:
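Non-adherent MOLT-3 leukemia cells, viability read by XTT assay. Etoposide served as reference drug. IC50 determined.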
On the technique in general: Tetrazolium dyes change colour on reduction, which living cells bring about.

Test [3] has as its system Shigella flexneri. As to the kind of experiment: Antibacterial activity against Shigella flexneri after 20 hrs by broth microdilution method. The class given is functional. An outline of the steps:
as §1

Test [4] has as its system HuCC-A1. The test is described as follows: Cytotoxic activity against human HuCCa1 cells by MTT assay. The class given is functional, cell-based. Summed up: (§2)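 Adherent cancer cell lines, viability read by MTT assay. Doxorubicin served as reference drug for A549, HepG2 and HuCCA-1, and etoposide also for HepG2. IC50 determined.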
The test system of test [5] is HepG2. The test is described as follows: Cytotoxic activity against human HepG2 cells by MTT assay. It counts as functional, cell-based. Summed up: as §2
In test [6] the test system is Staphylococcus aureus. The test is described as follows: Antibacterial activity against Staphylococcus aureus after 20 hrs by broth microdilution method. The class given is functional. An outline of the steps: as §1
The test system of test [7] is Salmonella typhimurium. The test is described as follows: Antibacterial activity against Salmonella typhimurium after 20 hrs by broth microdilution method. It counts as functional. Particulars: Salmonella enterica subsp. enterica serovar Typhimurium. Summed up: as §1
The test system of test [8] is Escherichia coli. The test is described as follows: Antibacterial activity against Escherichia coli after 20 hrs by broth microdilution method. The class given is functional. Summed up: as §1
For test [9], the system named is Staphylococcus epidermidis. The test is described as follows: Antibacterial activity against Staphylococcus epidermidis after 20 hrs by broth microdilution method. It counts as functional. Summed up: as §1
The subject of test [10] is Bacillus cereus. As to the kind of experiment: Antibacterial activity against Bacillus cereus after 20 hrs by broth microdilution method. The class given is functional. An outline of the steps:
as §1

Test [11] relates to Pseudomonas aeruginosa. The test is described as follows: Antibacterial activity against Pseudomonas aeruginosa after 20 hrs by broth microdilution method. It counts as functional. An outline of the steps: as §1

Turning to `CO[C@@H](/C=C/C=C(\C)[C@H](O)[C@H](C)C(=O)O[C@H]1C[C@H](C)C[C@@H]2C=C[C@H](C)[C@](C)(C(=O)[C@H](O)CO)[C@@H]12)[C@@H](C)O`, the outcome in test [1], in [2], in test [3], in test [4], in test [5] and in test [7] was inactive. In addition, the result in test [8] and in [11] was inactive. Besides, the MIC in test [6], in test [9] and in test [10] was 100 µg/mL (≈ 191 µM) throughout.

For the compound `CC1=CC2=C(C[C@@H](C)C3=CC(=O)CC(C)O3)C(=O)[C@](C)(O)[C@@H](O)C2=CO1` (stereo partly drawn), the result in test [1], in test [2], in test [3], in test [4], in [5] and in [6] was inactive. Further, the result in test [7], in test [8], in test [9], in test [10] and in [11] was inactive.

As for `COc1cc([C@@H]2c3cc4c(cc3[C@@H](O[C@@H]3O[C@@H]5CO[C@@H](C)O[C@H]5[C@H](O)[C@H]3O)[C@H]3COC(=O)[C@H]23)OCO4)cc(OC)c1O` [ETOPOSIDE], the results for the IC50 in test [2] and in [5] were 0.04 µg/mL (≈ 0.068 µM) and 24.3 µg/mL (≈ 41.3 µM), respectively.

As to `C[C@H]1C=C[C@H]2C[C@@](O)(CO)CC[C@@H]2[C@@]1(C)C(=O)CCO`, the result in test [1], in test [2], in test [3], in [4], in test [5] and in [6] was inactive. Further, the outcome in test [7], in test [8], in [9], in test [10] and in test [11] was inactive.

As to `C/C(=C\C=C\[C@H](O)[C@@H](C)O)[C@H](O)[C@H](C)C(=O)O[C@H]1C[C@H](CO)C[C@@H]2C=C[C@H](C)[C@](C)(C(=O)CCO)[C@@H]12`, the result in test [1], in [2], in [3], in test [4], in test [5] and in test [6] was inactive. Further, the outcome in [7], in test [8], in [9], in test [10] and in test [11] was inactive.

On to `CO[C@@H](/C=C/C=C(\C)[C@H](O)[C@H](C)C(=O)O[C@H]1C[C@H](C)C[C@@H]2C=C[C@H](C)[C@](C)(C(=O)[C@H](O)CO)[C@@H]12)[C@H](C)O`, for which the result in test [1], in [2], in test [3], in test [4], in test [5] and in test [6] was inactive. In addition, the result in [7], in test [8], in test [9], in test [10] and in test [11] was inactive.

Turning to `C[C@H]1C=C[C@H]2C[C@@H](CO)C[C@H](O)[C@@H]2[C@@]1(C)C(=O)[C@H](O)CO`, the result in [1], in test [2], in test [3], in test [4], in test [5] and in [6] was inactive. Also, the result in test [7], in test [8], in test [9], in [10] and in test [11] was inactive.

On to `C/C(=C\C=C\[C@H](O)[C@H](C)O)[C@H](O)[C@H](C)C(=O)O[C@H]1C[C@H](C)C[C@@H]2C=C[C@H](C)[C@](C)(C(=O)[C@H](O)CO)[C@@H]12`, for which the outcome in [1], in test [2], in [3], in test [4], in test [5] and in test [6] was inactive. Further, the result in test [7], in [8], in test [9], in test [10] and in test [11] was inactive.

As for `CN(C)[C@@H]1C(O)=C(C(N)=O)C(=O)[C@@]2(O)C(O)=C3C(=O)c4c(O)cccc4[C@@](C)(O)[C@H]3C[C@@H]12` [TETRACYCLINE], the MIC is 0.78 µg/mL (≈ 1.76 µM) in test [6], 1.56 µg/mL (≈ 3.51 µM) in [9] and 6.25 µg/mL (≈ 14.1 µM) in test [10].

`CC1=CC2=C(C[C@H](C)C3=CC(=O)CC(C)O3)C(=O)[C@](C)(O)[C@@H](O)C2=CO1` (stereo partly drawn): the result in test [1], in [2], in test [3], in test [4], in [5] and in [6] was inactive. In addition, the result in test [7], in test [8], in test [9], in test [10] and in test [11] was inactive.

Regarding `CC1=CC2=C(CC(C)C(=O)C[C@H](C)O)C(=O)[C@](C)(O)[C@@H](O)C2=CO1` (stereo partly drawn), the result in test [1], in test [2], in [3], in [4], in test [5] and in [6] was inactive. For the same compound, the outcome in [7], in [8], in [9], in test [10] and in [11] was inactive.

As for `O=C(N[C@H](CO)[C@H](O)c1ccc([N+](=O)[O-])cc1)C(Cl)Cl` [CHLORAMPHENICOL], the minimal inhibitory concentration (MIC) in test [6], in test [9] and in test [10] was 0.78 µg/mL (≈ 2.41 µM) throughout.

For the compound `COc1cccc2c1C(=O)c1c(O)c3c(c(O)c1C2=O)C[C@@](O)(C(=O)CO)C[C@@H]3O[C@H]1C[C@H](N)[C@H](O)[C@H](C)O1` [DOXORUBICIN], the IC50 in test [4] was determined as 0.33 µg/mL (≈ 0.607 µM).

For orientation: MIC means the lowest concentration found to suppress growth. The term IC50 denotes the concentration that inhibits the measured activity by half. A lower IC50 goes with greater potency.
